Reference: ChEMBL document CHEMBL1141612, “Glyconanobiotics: Novel carbohydrated nanoparticle antibiotics for MRSA and Bacillus anthracis” (2008)
Converted amounts (≈) assume the structure as drawn.

Assays:
Type in all cases: functional
Staphylococcus aureus [1] = assay: Antibacterial activity against Staphylococcus aureus ATCC 25923 after 24 hrs by broth dilution MIC assay; conditions: ATCC 25923, 24 h
Procedure, shortened: (§1)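 Broth serial dilution. For nanoparticle emulsions, the drug content is assumed equal to the amount used in the polymerization, expressed as µg drug per mL of undiluted emulsion.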

Staphylococcus aureus [2] = assay: Antibacterial activity against methicillin-resistant Staphylococcus aureus ATCC 43300 after 24 hrs by broth dilution MIC assay; conditions: ATCC 43300, 24 h; procedure, shortened: as §1
Bacillus anthracis = assay: Antibacterial activity against Bacillus anthracis after 24 hrs by broth dilution MIC assay; procedure, shortened: as §1

SMILES	MIC (Staphylococcus aureus [1]) [µg/mL]	MIC (Staphylococcus aureus [2]) [µg/mL]	MIC (Bacillus anthracis) [µg/mL]
C=CC(=O)O[C@@H]1[C@@H]2OC(C)(C)O[C@@H]2O[C@@H]1C(COC(C)=O)OC(=O)CCC(=O)N[C@@H]1C(=O)N2C1SC(C)(C)[C@@H]2C(=O)O (stereo partly specified)	> 256	> 256	> 256
C=CC(=O)O[C@@H]1[C@@H]2OC(C)(C)O[C@@H]2O[C@@H]1C(COC(C)=O)OC(=O)CCC(=O)N1CCN(c2cc3c(cc2F)c(=O)c(C(=O)O)cn3C2CC2)CC1 (stereo partly specified) [CIPROFLOXACIN ACRYLATE]	32 (≈ 43.9 µM)	32 (≈ 43.9 µM)	16 (≈ 21.9 µM)
C=CC(=O)O[C@@H]1[C@H]2OC(C)(C)O[C@H]2O[C@@H]1C(COC(=O)CCC(=O)O[C@H]1C(=O)N(SC(C)CC)[C@H]1c1ccccc1Cl)OC(=O)CCC(=O)O[C@H]1C(=O)N(SC(C)CC)[C@H]1c1ccccc1Cl (stereo partly specified) [LACTAM MONOMER]	128 (≈ 127 µM)	128 (≈ 127 µM)	64 (≈ 63.4 µM)
CC1(C)S[C@@H]2[C@H](NC(=O)Cc3ccccc3)C(=O)N2[C@H]1C(=O)O [PENICILLIN G]	0.012 (≈ 0.0359 µM)	16 (≈ 47.8 µM)	–
